Molecules are shown by their SMILES. Several values for one entry are separate records, joined by “and”; a condition that tells them apart may be missing. Identical values can stand only once. About 300 (0.086%) of roughly 350,000 compounds were called active. The list comes from a sample in which actives are over-represented; it also holds similar structures and randomly drawn compounds. A number with no mark means an inactive call.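 How the source made its calls: active means mean inhibition across replicates of 30% or more, regardless of how many single replicates reach that level; inconclusive means mean under 30% yet at least half of replicates reach 30%; inactive means the rest.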

The test is described as follows: blockers of fibronectin fibrillogenesis by fibroblasts – AH1F cells, Alexa488-fibronectin fluorescence, plate reader, primary screen (AID 743247).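 Further: positive control wells lacked labelled fibronectin entirely.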 Particulars: Alexa488-fibronectin deposition fluorescence, overnight, at 12.6 µM, stronger effect = higher value. In short, it runs like this:
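test system = AH1F fibroblasts assembling fluorescent fibronectin matrix | quantity = 10000 AH1F cells per well | buffer or medium = DMEM plus 2% serum, read in PBS | doses = single dose, pinned | incubation = 1 h cell attachment, overnight exposure to compound and label | detection = fluorescence at 485 nm excitation, 525 nm emission | read-out basis = inhibition from reduced deposited-fibronectin fluorescence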
As to `CC(C)[C@@H]1COCc2cn(nn2)CC[C@@H](C)C(=O)N1`, the inhibition is -0.112%.

Take `COc1ccccc1C#Cc1ccc([C@H]2[C@@H](C#N)N(C(=O)C3CCCCC3)[C@@H]2CO)cc1`: the inhibition was -2.57%.

As to `CC(C)NC(=O)N(C)C[C@H]1Oc2ccc(N)cc2CC(=O)N(C)C[C@H]1C`, the inhibition was 3.3%.

Take `CC(=O)N1C[C@@H]2C(c3ccccc3)[C@@H](C1)N2C(=O)NC(C)C` (stereo partly specified): the inhibition is -6.49%.

Consider `C[C@H]1CN(C)C(=O)c2cc(N(C)C)ccc2O[C@H]1CN(C)C(=O)OC(C)(C)C`, for which the inhibition is -2.56%.

As to `CC(C)NC(=O)N(C)C[C@H]1Oc2c(cccc2N(C)C)C(=O)N(C)C[C@H]1C`, the inhibition is 0.739%.

As for `O=C(C[C@H]1C[C@H]2c3cc(NC(=O)CC4CC4)ccc3O[C@H]2[C@H](CO)O1)NCc1cc(F)ccc1F`, the inhibition was -4.07%.

Take `N#Cc1ccc(-c2ccc(C3[C@@H]4CN(S(=O)(=O)c5cccc(Cl)c5)C[C@H]3N4)cc2)cc1` (stereo partly specified): the inhibition was -6.82%.

On to `C[C@H](CO)N1C[C@H](C)[C@@H](CN(C)C(=O)Nc2cccc(F)c2)OCc2ccccc2-c2ccccc2C1=O`, for which the inhibition is 6.45%.

`C[C@@H]1CN([C@H](C)CO)C(=O)c2c(c3ccccc3n2C)-c2ccccc2CO[C@@H]1CN(C)Cc1ccccc1C(F)(F)F`: the inhibition is 3.35%.

`COc1ccc2c3c(n(C)c2c1)[C@H](CO)N(C(=O)c1ccncc1)CC31CCN(CC2CC2)CC1`: the inhibition was -1.91%.

In the case of `O=C(C[C@H]1C[C@H]2c3cc(NC(=O)NC4CCCC4)ccc3O[C@H]2[C@@H](CO)O1)NCc1ccc(-c2ccccc2)cc1`, the inhibition is -25.6%.

On to `CCCN1C[C@@H](C)[C@@H](OC)CN(C)C(=O)c2cc(NC(=O)Nc3cccc(F)c3)ccc2OC[C@@H]1C`, for which the inhibition was -5.97%.

`Cc1ccc(Nc2nc(N)nc(CSc3nnc(C)s3)n2)cc1`: the inhibition was -6.84%.

`C[C@@H]1CN(C)C(=O)c2cc([N+](=O)[O-])ccc2O[C@@H]1CN(C)C(=O)OC(C)(C)C`: the inhibition was -15.7%.

Regarding `C[C@H](CO)N1C[C@H](C)[C@@H](CN(C)C(=O)C2CC2)Oc2ncc(C#CC(C)(C)O)cc2C1=O`, the inhibition was -19.9%.

`COc1ccc(-c2ccc3c(c2)O[C@@H](CN(C)CC2CCOCC2)[C@@H](C)CN([C@@H](C)CO)S3(=O)=O)cc1`: the inhibition is 5.61%.

As to `CCCC(=O)Nc1ccc2c(c1)OC[C@H](C)N(CCc1ccccc1)C[C@H](C)[C@@H](OC)CN(C)C2=O`, the inhibition is -9.33%.

`COc1ccc2c3c(n(C)c2c1)[C@H](CO)N(C(C)=O)CC31CN(Cc2ccc(Cl)cc2)C1`: the inhibition was 9.57%.

On to `CCOC(=O)C1CCCN(Cc2nc(N)nc(Nc3ccc(C)cc3)n2)C1` (stereo unspecified), for which the inhibition was -4.21%.

`Cc1ccc(Nc2nnc(SC(C)C(=O)NC3CC3)s2)cc1` (stereo unspecified): the inhibition was 9.55%.

On to `CNC[C@H]1Oc2ccccc2CC(=O)N(C)C[C@H]1C`, for which the inhibition is -0.894%.

Consider `CC(=O)Nc1cccc2c1O[C@@H](CN(C)C(C)=O)[C@@H](C)CN(C)C2=O`, for which the inhibition is -3.62%.

`C[C@@H]1CC=CC[C@H](c2ccc(F)cc2)NC(=O)[C@@H](Cc2ccccc2)N(C)C(=O)c2ccccc2O1` (mixture of isomers): the inhibition is 7.06%.

Consider `CC(=O)c1ccc(Nc2nc(C(N)c3ccccc3Cl)cs2)cc1` (stereo unspecified), for which the inhibition was -5.17%.

Regarding `O=C(COC(=O)c1ccccc1)Nc1ccccc1Sc1ccccc1`, the inhibition was -7.06%.

As for `Cc1ccc(Nc2nnc(SCc3ccccc3)s2)cc1`, the inhibition is 30.3% (active).

For `O=C(C[C@@H]1CC[C@@H](NC(=O)Nc2ccc(F)cc2)[C@H](CO)O1)NCCN1CCCC1`, the inhibition is 0.829%.

With `O=C1N[C@H](c2ccccc2)COCc2cn(nn2)CC[C@H]1Cc1cccc(Cl)c1`, the inhibition is -1.96%.

As for `CCc1nc2c(OCCOc3ccccc3)cccn2c1N(C)C(=O)c1ccccc1F`, the inhibition is -0.297%.

Take `Cc1ccc(CS(=O)(=O)c2ncc(Cl)c(C(=O)Nc3nnc(C)s3)n2)cc1`: the inhibition is 0.254%.

In the case of `CC(=O)N1C[C@@H]2C(c3ccccc3)[C@H](C1)N2Cc1ccc(F)cc1` (stereo partly specified), the inhibition was -14.1% and 0.287%.

In the case of `CN1c2ccc(-c3cccc(C#N)c3)cc2[C@H]2[C@H](CCN2S(=O)(=O)c2cccc(F)c2)[C@@H]1CO`, the inhibition was 13.8%.

Consider `CC(=O)c1ccc(Nc2nc(C(N)c3ccccc3)cs2)cc1` (stereo unspecified), for which the inhibition is 30.3% (active).

As for `Cc1cccc(-c2ccc(C3[C@H]4CNC[C@@H]3N4S(=O)(=O)c3ccccc3F)cc2)c1` (stereo partly specified), the inhibition was 6.27% and -0.776%.

As for `CNC[C@H]1Oc2ncccc2C(=O)N(C)C[C@@H]1C`, the inhibition is 3.59%.

Take `O=C(C[C@@H]1CC[C@@H](NC(=O)C2CC2)[C@@H](CO)O1)NCc1ccccc1Cl`: the inhibition was -5.16%.

On to `O=C(C[C@H]1CC[C@@H]2[C@H](COC[C@H](O)CN2CCC(F)(F)F)O1)NCC1CC1`, for which the inhibition was -3.5%.

As to `C[C@@H]1C(=O)N[C@H](c2ccc3c(c2)OCO3)CC=CC[C@H](C)Oc2ccccc2C(=O)N1C` (mixture of isomers), the inhibition is -8.64%.

As to `c1ccc(-c2ccc(C3[C@@H]4CN(Cc5cccnc5)C[C@H]3N4)cc2)cc1` (stereo partly specified), the inhibition was -4.82% and -10.1%.

As for `Cc1ccccc1S(=O)(=O)N[C@@H]1CC[C@@H](CCNS(=O)(=O)c2cccc(F)c2)O[C@H]1CO`, the inhibition was -1.75%.

For the compound `O=C(Nc1ccccc1Cl)/C(Cl)=C(\Cl)S(=O)c1ccccc1` (stereo unspecified), the inhibition was 41.6% (active).

Consider `COc1ccc2c3c(n(C)c2c1)[C@@H](CO)N(Cc1ccncc1)CC31CN(C(=O)Nc2cccc(F)c2)C1`, for which the inhibition is -9.67%.

As to `CC(=O)NC[C@H]1[C@H](c2ccc(C3=CCCCC3)cc2)[C@@H](CO)N1C(=O)NC(C)C`, the inhibition is -4.24%.

Turning to `CS(=O)(=O)Nc1ccc2c(c1)[C@H]1C[C@@H](CC(=O)N3CCOCC3)O[C@@H](CO)[C@H]1O2`, the inhibition is -0.107%.

For the compound `CCS(=O)(=O)Nc1ccc2c(c1)C(=O)N(C)[C@@H]1CC[C@@H](CC(=O)NC)O[C@H]1CO2`, the inhibition was 6.61%.

In the case of `O=C(C[C@@H]1CC[C@@H](NS(=O)(=O)c2ccc(F)cc2)[C@@H](CO)O1)NCCc1ccncc1`, the inhibition is -5.79%.

Turning to `CC(C)NC(=O)N[C@@H]1C=C[C@@H](CC(=O)N2CCCCC2)O[C@@H]1CO`, the inhibition is -8.74%.

As for `O=C1NCCCOCc2cn(nn2)CC[C@@H]1Cc1ccc(-c2ccccc2)cc1`, the inhibition is 1.3%.

For `CCC(=O)N1CC2(C1)[C@@H](c1ccccc1)[C@H](CO)N2CC1CCOCC1`, the inhibition is -2.08%.

In the case of `CN(C)CC(=O)N1CC2(C1)[C@H](c1ccccc1)[C@H](CO)N2C(=O)C1CC1`, the inhibition was -3.48%.

For the compound `O=C(N[C@@H]1CC[C@H](CCn2cc(-c3ccccc3)nn2)O[C@H]1CO)c1cnccn1`, the inhibition is 15%.

With `COc1ccccc1NC(=O)N[C@H]1C=C[C@@H](CC(=O)N[C@@H](C)c2ccccc2)O[C@@H]1CO`, the inhibition was -15.6%.

In the case of `COc1ccc(S(=O)(=O)Nc2ccc3c(c2)C(=O)N(C)C[C@@H](OC)[C@H](C)CN(C(=O)NC(C)C)[C@H](C)CO3)cc1`, the inhibition was 6.84%.

In the case of `O=C(NCc1ccc(F)cc1)[C@@H]1[C@@H](CO)[C@@H]2Cn3c(cccc3=O)[C@@H]2N1C(=O)c1cccnc1`, the inhibition was 12.8%.

In the case of `O=C(Cc1ccncc1)N1CC[C@@H]2[C@@H](CO)Nc3ccc(C4=CCCCC4)cc3[C@@H]21`, the inhibition was -5.08%.

As to `COc1cccc(C(=O)Nc2ccc3c(c2)OC[C@H](C)NC[C@H](C)[C@H](OC)CN(C)C3=O)c1`, the inhibition is 3.33%.

Consider `Cc1cccc(S(=O)(=O)N2CC[C@@H]3[C@H]2c2cc(C#Cc4ccccc4F)ccc2N[C@@H]3CO)c1`, for which the inhibition is 15.8%.

As for `CC(=O)N1[C@H](CO)[C@H](c2ccccc2)[C@H]1CN(C(=O)c1ccccc1F)C(C)C`, the inhibition was -2.39%.

Regarding `C[C@@H]1CC(=O)N[C@H](c2ccccc2)C/C=C\C[C@H](c2ccccc2)NC1=O`, the inhibition is -9.6%.

With `COc1cccc(NC(=O)Nc2ccc3c(c2)OC[C@@H](C)NC[C@@H](C)[C@H](OC)CN(C)C3=O)c1`, the inhibition was -4.31%.

As for `C/C(=N/NC(=O)C1COc2ccccc2O1)c1ccco1` (stereo unspecified), the inhibition was -7.65%.

On to `C[C@H]1CN(C)C(=O)c2cccc(N(C)C)c2O[C@@H]1CN(C)C`, for which the inhibition is -26.9%.

`O=C(C[C@@H]1C=C[C@@H](NC(=O)c2cccnc2)[C@H](CO)O1)NCc1ccncn1`: the inhibition was 11.1%.

With `C[C@@H]1CCCCO[C@H](CN(C)C)[C@H](C)CN([C@@H](C)CO)C(=O)c2cc(NS(=O)(=O)c3cn(C)cn3)ccc2O1`, the inhibition is -0.203%.

Turning to `COc1ccc2c3c([nH]c2c1)[C@@H](CO)N(C)CC31CCN(S(=O)(=O)c2ccc(C)cc2)CC1`, the inhibition was 3.31%.

Consider `CCC(=O)N(C)C[C@H]1Oc2ncc(-c3ccc(C)cc3)cc2C(=O)N([C@@H](C)CO)C[C@@H]1C`, for which the inhibition is -13%.

For the compound `COc1ccc(S(=O)(=O)N2C[C@H](O)COC[C@@H]3O[C@H](CC(=O)NCCN4CCCCC4)CC[C@H]32)cc1`, the inhibition was 4.18%.

On to `N#C[C@H]1[C@H](c2ccccc2-c2ccc(F)cc2)[C@H](CO)N1C(=O)Cc1ccncc1`, for which the inhibition is -14.3%.

Turning to `O=C(NC1=CC(=O)c2ccccc2C1=O)c1ccccc1`, the inhibition was 62.2% (active).

As to `C[C@@H]1COCc2cn(nn2)CC[C@H](C)C(=O)N1`, the inhibition is -2.55%.

The values are drawn from PubChem BioAssay AID743247 (Broad Institute, 2014).
